Substrate in this series: NC(=O)c1cccnc1
Description: Drug metabolism in human liver microsomes assessed as CYP2E1-mediated nicotinamide N-oxide formation after 30 mins by HPLC analysis. The format is ADME. In short, it runs like this:
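Pooled human liver microsomes at 1 mg/ml in 0.1 M NaH2PO4, pH 7.4, with 1mM NADPH were preincubated 2 min at 37°C. NAM was added at varied concentrations and run 30 min, then stopped with ice-cold methanol. N-oxide was measured by HILIC HPLC with UV at 254 nm against a standard curve. Km and Vmax came from a Michaelis-Menten nonlinear fit. Triplicates.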
For orientation: Liver microsomes are a subcellular fraction often used to study metabolism.

B1: Cytochrome P450 2E1 (Homo sapiens) (protein)
chain: MSALGVTVALLVWAAFLLLVSMWRQVHSSWNLPPGPFPLPIIGNLFQLELKNIPKSFTRLAQRFGPVFTLYVGSQRMVVMHGYKAVKEALLDYKDEFSGRGDLPAFHAHRDRGIIFNNGPTWKDIRRFSLTTLRNYGMGKQGNESRIQREAHFLLEALRKTQGQPFDPTFLIGCAPCNVIADILFRKHFDYNDEKFLRLMYLFNENFHLLSTPWLQLYNNFPSFLHYLPGSHRKVIKNVAEVKEYVSERVKEHHQSLDPNCPRDLTDCLLVEMEKEKHSAERLYTMDGITVTVADLFFAGTETTSTTLRYGLLILMKYPEIEEKLHEEIDRVIGPSRIPAIKDRQEMPYMDAVVHEIQRFITLVPSNLPHEATRDTIFRGYLIPKGTVVVPTLDSVLYDNQEFPDPEKFKPEHFLNENGKFKYSDYFKPFSTGKRVCAGEGLARMELFLLLCAILQHFNLKPLVDPKDIDLSPIHIGFGCIPPRYKLCVIPRS
As usually defined, the Km is the substrate concentration at which the rate is half of its maximum. By Vmax is commonly meant the top rate of the reaction or transport when substrate is in excess. As for B1, the Km was determined as 2980 µM and the Vmax stood at 6.01e-05 µmol/min/mg.

(Values after ChEMBL document CHEMBL3525986, “Nicotinamide N-oxidation by CYP2E1 in human liver microsomes” (Drug Metab Dispos, 2013).)
